In ChEMBL document CHEMBL4680102, “Design, Synthesis, and Biological Activity of Substrate Competitive SMYD2 Inhibitors” (J Med Chem, 2016):
pEC50, pIC50, pKd: −log10 of the molar value. In brackets after ≈: the same amount, converted by molar mass. Activity calls are given as the source filed them. No cut-off for these calls is given here.

Columns and labels:
[1] = molecular target: T1, N-lysine methyltransferase SMYD2 (Homo sapiens, UniProt Q9NRG4); assay: Inhibition of SMYD2 (unknown origin)
[2] = molecular target: T1, N-lysine methyltransferase SMYD2; assay: Inhibition of SMYD2 (unknown origin) expressed in human U2OS cells assessed as reduction in monomethylated p53 levels incubated for 24 hrs by immunofluorescence assay; type: cell-based
In short: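 U2OS plated 8,000 cells/well, transfected (Fugene) with FLAG-tagged wild-type SMYD2 construct. Compound from DMSO in media (final DMSO 0.2%), 24 h. Cells PFA-fixed, stained with anti-FLAG (1:800), polyclonal anti-monomethyl p53 K370 peptide antibody (1:1000) and DAPI, then imaged. IC50 from fluorescent intensity per cell for methylation; DAPI count gave the cell-count IC50.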

[3] = Unbound fraction in human plasma by equilibrium dialysis; type: ADME, cell-free
In short: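 Human plasma, compound added from DMSO stock; fraction unbound (fu%) by equilibrium dialysis.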

[4] = Solubility of compound in 0.1 M phosphate buffer at pH 7.4 at 25 degC after 24 hrs; type: physicochemical
In short: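 Solid sample shaken 24 h in 0.1 M phosphate buffer, pH 7.4, 25 °C.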

[5] = Intrinsic clearance in human liver microsomes; type: ADME, Microsome; conditions: read-out: CLH
[6] = Intrinsic clearance in human liver microsomes; conditions: read-out: CLH
[7] = Distribution coefficient, logD of compound; type: physicochemical; conditions: octanol/water
[8] = molecular target: T1, N-lysine methyltransferase SMYD2; assay: Binding affinity to SMYD2 (unknown origin) by ITC assay
In short: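 Microcal ITC at 23 °C in 25 mM Tris pH 8.5, 50 mM NaCl, 2% DMSO. Cell held ~15 µM SMYD2; syringe 200 µM compound. Eight 4 µL injections gave a final compound:protein molar ratio of ~1.4:1.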

RKOE6 = assay: Antiproliferative activity against human RKOE6 cells assessed as reduction in cell viability at 0.03 to 30 uM incubated for 72 hrs by Alamar blue based assay; type: functional; conditions: dose 0.03-30 µM
In short: (§1)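 Matched p53 wild-type/deficient pairs (HCT116 p53+/+ and p53-/-; RKO-neo and RKO-E6a) seeded in triplicate, attached overnight. Media replaced with DMSO control or compound media, 0.03 to 30 µM, 72 h. Viability read as fluorescence after AlamarBlue incubation. Triplicate in two separate experiments; mean ±SEM.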

RKO = assay: Antiproliferative activity against human RKO cells assessed as reduction in cell viability at 0.03 to 30 uM incubated for 72 hrs by Alamar blue based assay; type: functional; conditions: dose 0.03-30 µM; in short: as §1
HCT-116 [9] = assay: Antiproliferative activity against human HCT-116 cells deficient in p53 gene assessed as reduction in cell viability at 0.03 to 30 uM incubated for 72 hrs by Alamar blue based assay; type: functional; conditions: dose 0.03-30 µM; in short: as §1
[10] = molecular target: T1, N-lysine methyltransferase SMYD2; assay: Ratio of IC50 for SMYD2 (unknown origin) to IC50 for inhibition of SMYD2 (unknown origin) expressed in human U2OS cells; type: cell-based
HCT-116 [11] = assay: Antiproliferative activity against human HCT-116 cells contains wild-type p53 gene assessed as reduction in cell viability at 0.03 to 30 uM incubated for 72 hrs by Alamar blue based assay; type: functional; conditions: dose 0.03-30 µM; in short: as §1

T1 sequence (Q9NRG4 whole entry): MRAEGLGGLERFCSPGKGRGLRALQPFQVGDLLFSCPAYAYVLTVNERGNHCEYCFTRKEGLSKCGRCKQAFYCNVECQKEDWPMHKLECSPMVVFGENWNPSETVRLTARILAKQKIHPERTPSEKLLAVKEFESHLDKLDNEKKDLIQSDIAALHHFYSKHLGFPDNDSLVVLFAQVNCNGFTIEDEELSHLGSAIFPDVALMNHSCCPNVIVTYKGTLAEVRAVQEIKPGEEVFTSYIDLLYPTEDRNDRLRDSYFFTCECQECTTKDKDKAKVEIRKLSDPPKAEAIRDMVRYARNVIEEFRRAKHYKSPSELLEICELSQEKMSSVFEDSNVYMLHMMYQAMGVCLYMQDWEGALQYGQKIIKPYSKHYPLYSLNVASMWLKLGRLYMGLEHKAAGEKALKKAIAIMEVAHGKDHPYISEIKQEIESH

Structure (SMILES) | pIC50 [1] | pEC50 [2] | fraction unbound [3] | solubility at 24 h [4] [µM] | other results
CNc1cc(C(=O)NCCCN2CCCC2)cc(-c2ccccc2C)n1 | 4.75 | – | – | – | –
O=C(NCCCN1CCCC1)c1ccnc(-c2ccccc2N2CCN(CCc3c[nH]c4ccccc34)CC2)c1 | 7.21 | 5.25 | 0.34 | 923 (≈ 495 µg/mL) | –
Cc1cccc(CCN2CCN(c3ccccc3-c3cccc(C(=O)NCCCN4CCCC4)c3)CC2)c1 | 6.68 | 5.38 | 0.053 | 722 (≈ 369 µg/mL) | microsomal CLint [5]: 35 µL/min/mg
Cc1ccccc1-c1cc(C(=O)NCCCN2CCCCC2)c2cn[nH]c2n1 | 4.87 | – | – | – | –
COc1ccc(CCN2CCN(c3ccccc3-c3cc(C(=O)NCCCN4CCCC4)ccn3)CC2)cc1 | 5.98 | 5.61 | 0.34 | > 1000 | –
Cc1cccc(CCN2CCN(c3ccccc3-c3cc(C#N)cc(C(=O)NCCCN4CCCC4)c3)CC2)c1 | 7.51 | 5.92 | 0.023 | 588 (≈ 315 µg/mL) | microsomal CLint [5]: 43 µL/min/mg
COc1cccc(CNC2CCN(c3ccccc3-c3cncc(C(=O)NCCCN4CCCC4)c3)CC2)c1 | 7.41 | 5.24 | 0.14 | 915 (≈ 483 µg/mL) | microsomal CLint [6]: 28 µL/min/mg; logD [7]: 1.9
O=C(NCCCN1CCCC1)c1ccnc(-c2ccccc2N2CCN(CCc3ccc(Cl)cc3)CC2)c1 | 6.52 | 5.79 | 0.13 | > 1000 | –
Cc1ccccc1-c1cc(C(=O)NCC(Cc2ccccc2)CN2CCCC2)c2cn[nH]c2n1 (stereo not drawn) | 5.44 | – | – | – | –
O=C(NCCCN1CCCC1)c1cncc(-c2ccccc2OC2CN(CCc3ccc(Cl)c(Cl)c3)C2)c1 | 7.92 | < 4.62 | 0.11 | > 1000 | microsomal CLint [6]: 33.5 µL/min/mg; logD [7]: 2.4
COc1cccc(CCN2CCN(c3ccccc3-c3cc(C#N)cc(C(=O)NCCCN4CCCC4)c3)CC2)c1 | 7.23 | 5.57 | 0.073 | 602 (≈ 332 µg/mL) | microsomal CLint [5]: 74 µL/min/mg
NCC1(C(=O)Nc2ccc(Cl)cc2)CCN(c2ncnc3[nH]nc(C4CC4)c23)CC1 | – | – | – | – | Activity [8]: Active
N#Cc1cc(C(=O)NCCCN2CCCC2)cc(-c2ccccc2N2CCN(CCc3ccc(Cl)c(Cl)c3)CC2)c1 | 6.86 | 6.37 | < 0.01 | 34 (≈ 20.1 µg/mL) | Activity (RKOE6): Active; pIC50 [2]: 6.17; microsomal CLint [5]: 73 µL/min/mg; Activity (RKO): Active; Activity (HCT-116 [9]): Active; Ratio IC50 [10]: > 2; Activity (HCT-116 [11]): Active
N#Cc1cc(C(=O)NCCCN2CCCC2)cc(-c2ccccc2N2CCN(CCc3c[nH]c4ccccc34)CC2)c1 | 7.55 | 6.57 | 0.038 | 396 (≈ 222 µg/mL) | microsomal CLint [5]: 21 µL/min/mg
O=C(NCCCN1CCCC1)c1cc(-c2ccccc2N2CCN(CCc3ccc(Cl)c(Cl)c3)CC2)nc2[nH]ncc12 | 7.19 | 6.26 | < 0.01 | 174 (≈ 106 µg/mL) | microsomal CLint [6]: > 300 µL/min/mg; logD [7]: > 3.5
CCOc1cccc(C(=O)NC2CC3(CCNCC3)c3ccccc32)c1 (stereo not drawn) | – | – | – | – | Activity [8]: Active
O=C(NCCCN1CCCC1)c1ccnc(-c2ccccc2N2CCN(CCc3ccc(Cl)c(Cl)c3)CC2)c1 | 6.92 | 5.25 | 0.014 | 790 (≈ 448 µg/mL) | –
CCn1cncc1CN1CCc2[nH]c(=O)cc(-c3ccc(Cl)cc3)c2C1 | – | – | – | – | Activity [8]: Active
Cc1ccccc1-c1cc(C(=O)NCCCN2CCCC2)c2cn[nH]c2n1 | 5.25 | – | 0.43 | > 1000 | pKd [8]: 5.76; microsomal CLint [6]: 92 µL/min/mg; logD [7]: 1.19
O=C(NCCCN1CCCC1)c1cc(-c2ccccc2Cl)nc2[nH]ncc12 | 5.10 | – | – | – | –
O=C(NCCCN1CCCC1)c1cncc(-c2ccccc2N2CCN(CCc3ccc(Cl)c(Cl)c3)CC2)c1 | 7.42 | 6.35 | 0.011 | 393 (≈ 223 µg/mL) | –
Cc1ccccc1-c1cc(C(=O)NCCCN(C)C)c2cn[nH]c2n1 | < 4.21 | – | – | – | –
Cc1ccccc1-c1cc(C(=O)NCCCN2CCCC2)c2c(C3CC3)n[nH]c2n1 | 4.88 | – | – | – | –

Structure (SMILES) | pIC50 [1] | pEC50 [2] | fraction unbound [3] | solubility at 24 h [4] [µM] | other results
Cc1ccccc1-c1cc(C(=O)NCCCN2CCC(N3CCCCC3)CC2)c2cn[nH]c2n1 | 4.71 | – | – | – | –
Cc1ccccc1-c1cc(C#N)cc(C(=O)NCCCN2CCCC2)c1 | 5.14 | – | – | – | –
CN(CCCN1CCCC1)C(=O)c1cc(-c2ccccc2Br)nc2[nH]ncc12 | 5.14 | – | – | – | –
O=C(NCCCN1CCCC1)c1cccc(-c2ccccc2N2CCN(CCc3c[nH]c4ccccc34)CC2)c1 | 7.39 | 5.46 | 0.033 | 246 (≈ 132 µg/mL) | microsomal CLint [5]: 16 µL/min/mg
Cc1ccccc1-c1cccc(C(=O)NCCCN2CCCC2)c1 | 4.76 | – | – | – | –
O=C(NCCCN1CCCC1)c1cccc(-c2ccccc2N2CCN(CCc3ccc(Cl)cc3)CC2)c1 | 6.94 | 5.51 | 0.012 | 332 (≈ 176 µg/mL) | microsomal CLint [5]: 30 µL/min/mg
Cc1ccccc1-c1cc(C(=O)NCCCN2CCOCC2)c2cn[nH]c2n1 | 4.38 | – | – | – | –
O=C(NCCCN1CCCC1)c1cccc(-c2ccccc2N2CCN(CCc3ccccc3)CC2)c1 | 6.47 | 5.31 | 0.08 | 851 (≈ 423 µg/mL) | microsomal CLint [5]: 30 µL/min/mg
COc1cc(C(=O)NCCCN2CCCC2)cc(-c2ccccc2C)n1 | 5.00 | – | – | – | –
Cc1ccccc1-c1cc(C(=O)N2CCC(N3CCCCC3)CC2)c2cn[nH]c2n1 | 4.77 | – | – | – | –
O=C(NCCCN1CCCC1)c1cncc(-c2ccccc2N2CCN(CCc3c[nH]c4ccccc34)CC2)c1 | 7.77 | 5.99 | 0.17 | 858 (≈ 461 µg/mL) | Activity (RKOE6): Active; pIC50 [2]: 5.61; Activity (RKO): Active; Activity (HCT-116 [9]): Active; Ratio IC50 [10]: > 2; Activity (HCT-116 [11]): Active
COc1cc(C(=O)NCCCN2CCCC2)cc(-c2ccccc2C)c1 | 4.66 | – | – | – | –
COc1cccc(CCN2CCN(c3ccccc3-c3cccc(C(=O)NCCCN4CCCC4)c3)CC2)c1 | 6.56 | 5.46 | 0.1 | 815 (≈ 429 µg/mL) | microsomal CLint [5]: 36 µL/min/mg
Cc1ccccc1-c1cc(C(=O)NCCCN2CCCC2)ccn1 | 5.06 | – | – | – | –
O=C(NCCCN1CCCC1)c1cc(-c2ccccc2F)nc2[nH]ncc12 | 4.77 | – | – | – | –
CNCCCNC(=O)c1cc(-c2ccccc2C)nc2[nH]ncc12 | < 4.08 | – | – | – | –
Cc1ccccc1-c1cc(C(=O)NCCCN2CCCC2)c2c(C)n[nH]c2n1 | 5.05 | – | – | – | –
Cc1ccccc1-c1cc(C(=O)NCC(O)CN2CCCC2)c2cn[nH]c2n1 (stereo not drawn) | 4.92 | – | – | – | –
COc1ccccc1-c1cc(C(=O)NCCCN2CCCC2)c2cn[nH]c2n1 | 4.84 | – | – | – | –
O=C(NCCCN1CCCC1)c1cccc(-c2ccccc2N2CCN(CCc3ccc(Cl)c(Cl)c3)CC2)c1 | 6.78 | 5.49 | < 0.01 | 34 (≈ 19.2 µg/mL) | microsomal CLint [5]: 68 µL/min/mg
COc1cccc(CCN2CCN(c3ccccc3-c3cc(C(=O)NCCCN4CCCC4)ccn3)CC2)c1 | 6.36 | 5.91 | 0.41 | > 1000 | –
CCc1ccccc1-c1cc(C(=O)NCCCN2CCCC2)c2cn[nH]c2n1 | 5.08 | – | – | – | –
